The values that follow come from article PMC5226292 (Pharmacology Research & Perspectives, 2016).

Molecules are shown by their SMILES. “Also recorded” adds a separate entry of the source.

Data set [1] concerns primary islets from WT mice. The data set is described as follows: Insulin secretion from isolated WT mouse islets. The data set is classed as cell-based. The conditions noted are these: 11.2 mmol/L glucose, 90 min. An outline of the steps:
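Islets came from 2-3-month-old male wild-type C57BL/6 mice and were purified on a Histopaque-1100 gradient. They were exposed to test compound, or linoleic acid as reference ligand, in 11.2 mmol/L glucose. Insulin secretion is expressed as fold over vehicle, analysed by ANOVA with Dunnett's comparison.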

The subject of data set [2] is primary islets from GPR40 KO mice. The data set is described as follows: Insulin secretion from isolated GPR40 KO mouse islets. The conditions noted are these: 11.2 mmol/L glucose, 90 min. Type of data set: cell-based. An outline of the steps: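 Islets from 2–3-month-old male GPR40 KO mice were purified on a Histopaque-1100 gradient and cultured overnight in RPMI-1640 with 10% FBS and antibiotics. They were preincubated 30 min in EBSS with 0.1% BSA and 2.8 mmol/L glucose. Islets were then incubated 90 min with 2.8 or 11.2 mmol/L glucose plus rising test compound levels (6 batches of 4 islets per condition). Linoleic acid and GLP-1(7-36) amide served as controls. Insulin was measured by ECL, expressed as fold over vehicle, and compared by ANOVA with Dunnett's test.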

Data set [3] can be described thus: Compound exposure in lean mice. Type of data set: in vivo, mouse. The conditions noted are these: single oral dose 10 mg/kg, over 8 h. An outline of the steps: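 Male ICR mice; single oral dose in 0.5% methylcellulose/0.25% Tween-80. EDTA-plasma collected by retro-orbital bleed at 0.5, 1, 2, 4 and 8 h post-dose. Total circulating test compound measured by LC-MS.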

For data set [4], the system named is nuclear hormone receptors, other G-protein-coupled receptors (GPCRs) and enzyme targets. The data set is described as follows: Broad range of assays: nuclear hormone receptors, other GPCRs and enzyme targets. As to conditions: data not shown.
The next data set has as its system GPR40 KO mice. Put plainly: OGTT in GPR40 KO mice. Type of data set: in vivo, mouse. As to conditions: oral 30 mg/kg, 60 min before OGTT, versus vehicle. An outline of the steps:
(§1)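 Chow-fed male mice aged 2–3 months (WT, GPR40 KO or GPR120 KO) were fasted overnight from about 1600 and randomized at about 0800 by fasting glucose and body weight. Oral test compound 30 mg/kg or vehicle (0.5% methylcellulose, 0.25% Tween-80) was given 60 min before oral glucose 2 g/kg. Tail-blood glucose was read by glucometer at 0, 15, 30, 60 and 120 min, averaging two readings, and analysed by repeated-measures ANOVA.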

In another data set the test system is normal ICR mice. Put plainly: IPGTT in lean ICR mice. The data set is classed as in vivo, mouse. An outline of the steps:
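Male ICR mice aged 9-10 weeks were fasted overnight (about 1600 to 0800) and randomized by fasting glucose and body weight. Test compound or vehicle (0.5% methylcellulose/0.25% Tween-80) was given orally 60 min before IP glucose. Serum was sampled at 0, 3, 6 and 15 min and assayed with a Mesoscale rat/mouse insulin kit.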

For a further data set, the system named is WT mice. Put plainly: OGTT in WT mice. The data set is classed as in vivo, mouse. As to conditions: oral 30 mg/kg, 60 min before OGTT, versus vehicle. An outline of the steps:
as §1

The subject of a further data set is STZ-treated DIO mice. Put plainly: Glycemic control in STZ-treated DIO mice. Type of data set: in vivo, mouse. The conditions noted are these: for glucose AUC during OGTTs on days 7 and 14: oral once daily, LY2881835 30 mg/kg, sitagliptin 3 mg/kg. An outline of the steps:
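Male DIO mice aged 5–6 months got IP streptozotocin 50 mg/kg twice in one week. Two weeks later, mice with 9 am glucose of 180–300 mg/dL were randomized by body weight and glucose. Dosing was oral, once daily for 16 days: test compound 30 mg/kg given 30 min and sitagliptin 3 mg/kg 60 min before OGTTs on days 1, 7 and 14. Glucose was sampled at 0–120 min and glucose AUC calculated; 7 per group, with age-matched non-STZ mice included.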

The subject of data set [5] is diet-induced obese (DIO) mice. The data set is described as follows: Glycemic control in DIO mice. Type of data set: in vivo, mouse. As to conditions: oral 10 mg/kg once daily. An outline of the steps:
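Male DIO mice aged 5–6 months were acclimated for 2 weeks and randomized by body weight and fasting blood glucose. They received oral test compound at 10 mg/kg or vehicle (0.5% methylcellulose, 0.25% Tween-80) once daily for 15 days, dosed 60 min before oral glucose. OGTTs on days 1 and 15 sampled tail blood at 0, 15, 30, 60 and 120 min by glucometer, averaging two readings.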

Another data set has as its target hGPR40 (Homo sapiens, UniProt O14842). Put plainly: Calcium flux assay. The data set is classed as cell-based.
The next data set relates to individuals with T2D. The conditions noted are these: oral, 12 weeks, ref Araki et al. 2012, Burant et al. 2012; cited from earlier work.
A further data set deals with Zucker fa/fa rats. The data set is described as follows: Glycemic control in fatty Zucker fa/fa rats. The data set is classed as in vivo, rat. The conditions noted are these: oral once daily, LY2881835 1 mg/kg, rosiglitazone 3 mg/kg. An outline of the steps:
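Male Zucker fa/fa rats aged 2–3 months were acclimated for 2 weeks and randomized by body weight and glucose (n = 6/group). Test compound 1 mg/kg, rosiglitazone 3 mg/kg or vehicle was given orally once daily for 21 days. OGTTs on days 1 and 21 sampled blood at 0, 10, 20, 40 and 60 min, averaging two readings. Age-matched lean rats were included.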

hGPR40, sequence (O14842 whole entry): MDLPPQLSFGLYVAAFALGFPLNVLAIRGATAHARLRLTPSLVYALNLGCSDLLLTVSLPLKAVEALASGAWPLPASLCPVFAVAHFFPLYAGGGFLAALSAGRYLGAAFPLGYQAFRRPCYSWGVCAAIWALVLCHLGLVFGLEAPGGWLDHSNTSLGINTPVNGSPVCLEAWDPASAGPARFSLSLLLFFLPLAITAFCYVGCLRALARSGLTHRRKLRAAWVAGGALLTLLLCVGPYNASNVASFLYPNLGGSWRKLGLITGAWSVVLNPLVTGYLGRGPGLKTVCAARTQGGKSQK

Take `CC#C[C@@H](CC(=O)O)c1ccc(OCc2ccc(CN3CCC4(C=Cc5ccccc54)CC3)cc2)cc1` [LY2881835, (3S)‐3‐(4‐{[4‐(1′H‐spiro[indene‐1,4′‐piperidin]‐1′‐ylmethyl)benzyl]oxy}phenyl)hex‐4‐ynoic acid]: the “insulin secretion in WT primary islets” value in data set [1] is “statistically significant increase in insulin secretion”. In addition, in data set [2], the “insulin secretion in GPR40 KO primary islets” value is recorded as “Enhanced insulin secretion was absent; also recorded: No insulin secretion”. Also, the “plasma concentration time course” value in data set [3] was “peaked and remained elevated at 15, 30, and 60 min followed by a slight decrease in levels throughout the 8 h study”. For the same molecule, in data set [4], the “signals in assay systems not expressing GPR40” value is listed as “No positive signals were detected”. For the same molecule, the results for the “glucose levels during OGTT” value in the data set on GPR40 KO mice and in the data set on WT mice were “had no effect on glucose levels” and “significant glucose lowering”, respectively. Also, the “insulin AUC during IPGTT” value in the data set on normal ICR mice (oral 10 mg/kg dose group, versus vehicle) was “statistically significant enhancement in insulin AUC”. Also, the “insulin secretion during IPGTT” value with normal ICR mice (oral 0.3, 1, 3 and 10 mg/kg, 60 min before IP glucose 2 g/kg) is given as “clear dose‐dependent enhancement in insulin secretion”. Further, the “blood glucose during OGTT after a single treatment” value in the data set on STZ-treated DIO mice (oral 30 mg/kg, day 1) is on record as “lowered blood glucose”. Moreover, the “glucose AUC during OGTTs on days 7 and 14” value in the data set on STZ-treated DIO mice was “Results are similar”. Further, the hypoglycemia entry in data set [5] is listed as “no evidence of hypoglycemia was observed”. Also, the “fasting glucose levels at time 0 of the OGTTs” value in [5] (60 min after administration) was “significantly reduced”. For the same molecule, in data set [5] (OGTTs on days 1 and 15), the “glucose levels during OGTTs” value is “Significant reductions in glucose levels”. In addition, the EC50 at hGPR40 was determined as 164 ± 94 nM.
For `Cc1cc(OCCCS(C)(=O)=O)cc(C)c1-c1cccc(COc2ccc3c(c2)OC[C@H]3CC(=O)O)c1` [TAK‐875], the HbA1c reduction entry with individuals with T2D is “superior to historical data with DPPIV inhibitors and comparable with that of sulfonylureas”.
As to `CCCCC/C=C\C/C=C\CCCCCCCC(=O)O` [linoleic acid, reference compound], the “insulin secretion in GPR40 KO primary islets” value was “a reduction in insulin secretion was seen” in [2] and “No insulin secretion” in data set [2] (listed as LA).
In the case of `CN(CCOc1ccc(CC2SC(=O)NC2=O)cc1)c1ccccn1` (stereo not shown) [rosiglitazone, Rosiglitazone], the “blood glucose during OGTT on day 1” value with Zucker fa/fa rats is listed as “no glucose lowering”.
Regarding `N[C@@H](CC(=O)N1CCn2c(nnc2C(F)(F)F)C1)Cc1cc(F)c(F)cc1F` [sitagliptin, reference compound], the “glucose AUC during OGTTs on days 7 and 14” value with STZ-treated DIO mice is on record as “Results are similar”.
